For one molecule, IC50, Activity and inhibition results are on record in ChEMBL document CHEMBL1909581, “Growth inhibition of human lung cancer cells via down-regulation of epidermal growth factor receptor signaling by yuanhuadine, a daphnane diterpene from Daphne genkwa” (J Nat Prod, 2011).

The source made the active and inactive calls. The calls are words filed in the database; no cut-off is given here.

The test system of assay [1] is NCI-H292. The assay is described as follows: Antiproliferative activity against human NCI-H292 cells after 3 days by SRB assay. In kind it is functional, cell-based. To be noted: NCI-H292, 72 h. On the technique in general: The SRB assay estimates cell density from bound dye.
The subject of assay [2] is NCI-H1993. In words: Antiproliferative activity against human NCI-H1993 cells after 3 days by SRB assay. Conditions: NCI-H1993, 72 h. In kind it is functional, cell-based.
Assay [3] concerns NCI-H292. In words: Antiproliferative activity against gefitinib resistant human NCI-H292 cells after 3 days by SRB assay. In kind it is functional, cell-based. Conditions: NCI-H292, 72 h.
Assay [4] has as its system NCI-H1993. The assay is described as follows: Antiproliferative activity against gefitinib resistant human NCI-H1993 cells after 3 days by SRB assay. In kind it is functional, cell-based. Conditions: NCI-H1993, 72 h.
The next assay has as its system HCT-116. The assay is described as follows: Antiproliferative activity against human HCT116 cells after 3 days by SRB assay. Format: functional, cell-based. To be noted: HCT-116, 72 h. The method in brief:
(§1)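 Cells seeded at 5 × 10^4 cells/mL and exposed to a range of concentrations for 3 days. Fixed with 10% TCA, then SRB stain read. Growth expressed as % of solvent-treated control. IC50 obtained by nonlinear regression of percent survival versus concentration.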

The subject of another assay is SNU-638. In words: Antiproliferative activity against human SNU638 cells after 3 days by SRB assay. In kind it is functional, cell-based. Conditions: SNU-638, 72 h. The method in brief:
as §1

A further assay has as its system PC-3. In words: Antiproliferative activity against human PC3 cells after 3 days by SRB assay. Format: functional, cell-based. To be noted: PC-3, 72 h. In outline: as §1
Assay [5] has as its system A549. The assay is described as follows: Antiproliferative activity against human A549 cells assessed as reduction in colonies after treatment for 24 hrs measured after 14 days using Giemsa staining. Format: functional, cell-based. In outline: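 A549 plated at 100 cells per 35 mm dish. After 24 h, medium with compound added for 24 h, then PBS wash and 14 days' growth in drug-free medium. Colonies methanol-fixed, Giemsa-stained, counted, and expressed as % of DMSO-treated control.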

Assay [6] relates to A549. The assay is described as follows: Cell cycle arrest in human A549 cells assessed as accumulation at Sub-G1 phase at 5 nM after 24 hrs by propidium iodide staining-based flow cytometric analysis (reference value: 0.2 %). Format: functional. For orientation: A flow cytometer gives signals particle by particle.
The subject of assay [7] is A549. The assay is described as follows: Cell cycle arrest in human A549 cells assessed as accumulation at G0/G1 phase at 5 nM after 24 hrs by propidium iodide staining-based flow cytometric analysis (reference value: 49.6 %). Format: functional.
Assay [8] concerns A549. In words: Cell cycle arrest in human A549 cells assessed as accumulation at G2/M phase at 5 nM after 24 hrs by propidium iodide staining-based flow cytometric analysis (reference value: 18.9 %). Format: functional.
Assay [9] relates to A549. The assay is described as follows: Cell cycle arrest in human A549 cells assessed as accumulation at G0/G1 phase at 20 nM after 24 hrs by propidium iodide staining-based flow cytometric analysis (reference value: 49.6 %). In kind it is functional.
In assay [10] the test system is A549. The assay is described as follows: Cell cycle arrest in human A549 cells assessed as accumulation at S phase at 20 nM after 24 hrs by propidium iodide staining-based flow cytometric analysis (reference value: 31.6 %). In kind it is functional.
The test system of assay [11] is A549. In words: Downregulation of c-myc expression in human A549 cells at G1 phase at 5 to 100 nM after 24 to 48 hrs by Western blot analysis. In kind it is functional, cell-based. In outline:
(§2)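 A549 cells treated with a range of concentrations for 24 or 48 h. Lysates run on 6–15% SDS-PAGE and blotted to PVDF, blocked in 5% milk/PBST. Primary antibodies overnight at 4 °C, secondary 2 h at room temperature, ECL detection. Representative of three independent experiments.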
(A western blot detects proteins with antibodies after separation by electrophoresis.)

Assay [12] concerns A549. The assay is described as follows: Downregulation of CDC2 expression in human A549 cells at G2/M phase at 5 to 100 nM after 24 to 48 hrs by Western blot analysis. In kind it is functional, cell-based. In outline: as §2
Assay [13] deals with A549. The assay is described as follows: Inhibition of Akt-signaling in human A549 cells at 5 to 40 nM after 24 hrs by Western blot analysis. In kind it is cell-based. In outline: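 A549 cells exposed for 24 or 48 h to a range of concentrations. Akt/mTOR pathway proteins in lysates assessed by Western blot (SDS-PAGE, PVDF, ECL detection).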
Assay [14] deals with Glycogen synthase kinase-3 beta (Homo sapiens) (UniProt P49841). In words: Inhibition of GSK3-beta in human A549 cells after 24 hrs by Western blot analysis. In kind it is cell-based. The method in brief: (§3)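 A549 cells (RPMI 1640, 10% FBS, 37 °C, 5% CO2) exposed to the compound at various concentrations for 24 or 48 h. Lysates run on 6–15% SDS-PAGE, transferred to PVDF, probed with primary antibodies overnight at 4 °C, and detected by ECL. Blots shown are representative of three independent experiments.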
Chain of Glycogen synthase kinase-3 beta (Homo sapiens) (P49841 whole entry, looked up): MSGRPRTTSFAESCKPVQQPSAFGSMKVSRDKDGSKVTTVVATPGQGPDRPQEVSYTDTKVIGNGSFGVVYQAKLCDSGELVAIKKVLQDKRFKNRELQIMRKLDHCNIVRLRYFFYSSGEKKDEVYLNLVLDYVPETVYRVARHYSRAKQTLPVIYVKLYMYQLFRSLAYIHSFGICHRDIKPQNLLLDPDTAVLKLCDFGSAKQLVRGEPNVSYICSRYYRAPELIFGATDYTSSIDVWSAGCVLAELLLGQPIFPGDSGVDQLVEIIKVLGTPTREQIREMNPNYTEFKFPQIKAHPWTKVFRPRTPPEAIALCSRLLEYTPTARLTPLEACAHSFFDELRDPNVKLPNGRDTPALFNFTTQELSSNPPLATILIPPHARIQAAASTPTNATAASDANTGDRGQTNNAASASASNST

Assay [15] has as its target Serine/threonine-protein kinase mTOR (Homo sapiens) (UniProt P42345). In words: Inhibition of MTOR phosphorylation in human A549 cells at 20 nM after 24 to 48 hrs by Western blot analysis. In kind it is cell-based. The method in brief:
as §3

In assay [16] the target is Epidermal growth factor receptor (Homo sapiens) (UniProt P00533). In words: Inhibition of EGFR-mediated Akt phosphorylation in EGF-stimulated human A549 cells pretreated at 20 nM by Western blot analysis. Format: cell-based. In outline: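 A549 cells serum-starved 24 h, pretreated with 20 nM compound for 2 h, then stimulated with EGF (10 ng/mL) for 10 min. Levels of EGFR, Akt and ERK read by Western blot.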
Chain of Epidermal growth factor receptor (Homo sapiens) (P00533 whole entry): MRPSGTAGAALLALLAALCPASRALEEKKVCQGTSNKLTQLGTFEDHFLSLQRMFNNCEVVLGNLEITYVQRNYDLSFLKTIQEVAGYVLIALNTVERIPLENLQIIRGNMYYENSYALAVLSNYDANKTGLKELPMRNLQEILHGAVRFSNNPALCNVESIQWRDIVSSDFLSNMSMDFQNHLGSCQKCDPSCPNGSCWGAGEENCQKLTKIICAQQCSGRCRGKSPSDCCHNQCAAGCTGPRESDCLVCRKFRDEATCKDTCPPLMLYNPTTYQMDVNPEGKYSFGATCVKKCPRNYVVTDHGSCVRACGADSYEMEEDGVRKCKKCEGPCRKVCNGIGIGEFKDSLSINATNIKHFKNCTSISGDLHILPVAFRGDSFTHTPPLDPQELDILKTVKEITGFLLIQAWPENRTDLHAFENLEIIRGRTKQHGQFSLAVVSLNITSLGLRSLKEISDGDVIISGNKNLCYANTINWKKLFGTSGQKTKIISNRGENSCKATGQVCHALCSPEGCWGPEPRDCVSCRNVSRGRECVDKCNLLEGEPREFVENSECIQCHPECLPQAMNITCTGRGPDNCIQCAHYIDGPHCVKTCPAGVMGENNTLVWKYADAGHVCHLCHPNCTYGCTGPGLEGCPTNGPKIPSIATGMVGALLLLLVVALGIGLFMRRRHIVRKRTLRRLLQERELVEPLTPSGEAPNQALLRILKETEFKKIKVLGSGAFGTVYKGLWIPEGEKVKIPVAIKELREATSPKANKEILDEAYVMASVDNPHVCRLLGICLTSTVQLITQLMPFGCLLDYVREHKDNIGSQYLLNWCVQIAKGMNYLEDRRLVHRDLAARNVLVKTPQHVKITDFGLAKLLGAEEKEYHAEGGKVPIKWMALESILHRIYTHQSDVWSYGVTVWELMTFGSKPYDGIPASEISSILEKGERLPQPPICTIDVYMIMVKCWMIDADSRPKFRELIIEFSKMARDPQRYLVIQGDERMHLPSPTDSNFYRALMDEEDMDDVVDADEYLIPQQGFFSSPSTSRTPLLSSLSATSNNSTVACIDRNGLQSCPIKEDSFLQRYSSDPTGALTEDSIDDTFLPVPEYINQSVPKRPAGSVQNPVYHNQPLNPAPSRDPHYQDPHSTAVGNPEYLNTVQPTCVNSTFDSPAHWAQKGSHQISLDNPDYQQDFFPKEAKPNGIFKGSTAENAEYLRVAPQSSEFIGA

Assay [17] shares this target. In words: Inhibition of EGFR-mediated ERK1/2 phosphorylation in EGF-stimulated human A549 cells pretreated at 5 to 100 nM by Western blot analysis. Format: cell-based.
Assay [18] deals with Hepatocyte growth factor receptor (Homo sapiens) (UniProt P08581). The assay is described as follows: Inhibition of c-Met phosphorylation at Tyr1230/1234/1235 in HGF-stimulated human A549 cells pretreated at 5 to 100 nM for 2 hrs by Western blot analysis. Format: cell-based. In outline: (§4)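 A549 cells pretreated for 2 h with the compound at 5, 20 or 100 nM, then stimulated with HGF (50 ng/mL) for 10 min. c-Met and its downstream signalling proteins read by Western blot (SDS-PAGE, PVDF transfer, ECL detection).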
Chain of Hepatocyte growth factor receptor (Homo sapiens) (P08581 whole entry): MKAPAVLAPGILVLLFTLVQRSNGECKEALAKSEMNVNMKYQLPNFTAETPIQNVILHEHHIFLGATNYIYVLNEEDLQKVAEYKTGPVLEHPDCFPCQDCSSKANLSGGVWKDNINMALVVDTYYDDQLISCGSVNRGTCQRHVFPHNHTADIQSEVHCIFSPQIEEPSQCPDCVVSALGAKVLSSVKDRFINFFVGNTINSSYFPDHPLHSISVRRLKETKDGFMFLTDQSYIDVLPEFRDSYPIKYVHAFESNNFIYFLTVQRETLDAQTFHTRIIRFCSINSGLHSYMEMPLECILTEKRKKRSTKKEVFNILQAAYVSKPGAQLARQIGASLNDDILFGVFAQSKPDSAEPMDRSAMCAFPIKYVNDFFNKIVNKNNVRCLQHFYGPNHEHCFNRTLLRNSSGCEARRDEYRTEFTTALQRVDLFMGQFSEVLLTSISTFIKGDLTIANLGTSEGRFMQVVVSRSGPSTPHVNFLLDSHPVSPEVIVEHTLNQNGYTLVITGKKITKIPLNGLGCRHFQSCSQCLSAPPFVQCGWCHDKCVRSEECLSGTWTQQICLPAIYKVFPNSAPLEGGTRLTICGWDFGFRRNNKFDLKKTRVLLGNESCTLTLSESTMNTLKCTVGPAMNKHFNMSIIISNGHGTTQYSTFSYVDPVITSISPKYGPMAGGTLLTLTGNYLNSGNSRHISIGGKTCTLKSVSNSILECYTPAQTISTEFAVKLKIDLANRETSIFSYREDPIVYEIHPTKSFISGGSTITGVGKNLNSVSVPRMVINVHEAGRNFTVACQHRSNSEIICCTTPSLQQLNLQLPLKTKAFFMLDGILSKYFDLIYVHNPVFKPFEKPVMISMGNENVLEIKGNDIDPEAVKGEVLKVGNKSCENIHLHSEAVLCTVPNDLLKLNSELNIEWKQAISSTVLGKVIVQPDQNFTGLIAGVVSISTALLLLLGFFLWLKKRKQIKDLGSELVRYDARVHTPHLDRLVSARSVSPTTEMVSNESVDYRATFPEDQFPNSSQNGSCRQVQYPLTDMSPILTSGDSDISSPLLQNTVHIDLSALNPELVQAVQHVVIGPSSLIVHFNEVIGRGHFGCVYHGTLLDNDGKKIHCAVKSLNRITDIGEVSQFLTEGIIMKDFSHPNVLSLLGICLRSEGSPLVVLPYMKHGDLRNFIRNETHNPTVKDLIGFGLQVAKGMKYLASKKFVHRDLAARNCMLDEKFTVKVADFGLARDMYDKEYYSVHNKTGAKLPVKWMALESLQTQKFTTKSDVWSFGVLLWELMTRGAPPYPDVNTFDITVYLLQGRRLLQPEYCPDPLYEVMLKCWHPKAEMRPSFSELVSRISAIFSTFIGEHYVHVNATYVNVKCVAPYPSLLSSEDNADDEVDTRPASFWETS

The target is the same in assay [19]. In words: Inhibition of c-Met-mediated ERK1/2 phosphorylation in HGF-stimulated human A549 cells pretreated at 5 to 100 nM by Western blot analysis. Format: cell-based. The method in brief:
as §4

Take `C=C(C)[C@@]12O[C@@]3(/C=C/C=C/CCCCC)O[C@@H]1[C@@H]1[C@@H]4O[C@]4(CO)[C@@H](O)[C@]4(O)C(=O)C(C)=C[C@H]4[C@@]1(O3)[C@H](C)[C@H]2OC(C)=O` [YUANHUADINE]: the IC50 (as a rule, the concentration that inhibits the measured activity by half) in the assay with NCI-H292 [1] was below 0.001 nM; with NCI-H1993 [2], 4.7 nM; in the assay with NCI-H292 [3] it was below 0.001 nM; with NCI-H1993 [4], 4.1 nM; in the assay on HCT-116, 10200 nM; with SNU-638 it was above 20000 nM. The same molecule had an IC50 with PC-3 of 7400 nM. For the same molecule, the outcome in the assay on A549 [5], in the assay with A549 [11] and in the assay on A549 [12] was Active. In addition, the Activity with A549 [6] is reported as 2%; with A549 [7], 67%; in the assay on A549 [8], 27.5%; in the assay with A549 [9], 68.2%; with A549 [10] it was 7.3%. The inhibition entry (in the assay on A549 [13]; in assay [15]; in assay [16]; in assay [17]; in assay [18]; in [19]) was “Active” throughout. Further, the inhibition result in assay [14] was “Dose-dependent effect”.
